RGS4 block: human RGS4 inhibition; B-score at 10 µM; hit rate 0.45% among 310,000; HEK293 M3R/RGS4 inducible, Fluo-4 calcium flux; active compounds read high; triggered by carbachol at its EC20;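 active = B-score, a plate-corrected calcium signal, over three deviations above library mean, with baseline fluorescence within five deviations of library mean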;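 also: RGS4 expression induced by doxycycline in cells with stable M3 receptor; B-score is computed from the integrated fluorescence ratio over baseline after carbachol; higher B-score means a larger calcium signal and so more RGS4 inhibition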
Target sequence (P49798 whole entry, looked up): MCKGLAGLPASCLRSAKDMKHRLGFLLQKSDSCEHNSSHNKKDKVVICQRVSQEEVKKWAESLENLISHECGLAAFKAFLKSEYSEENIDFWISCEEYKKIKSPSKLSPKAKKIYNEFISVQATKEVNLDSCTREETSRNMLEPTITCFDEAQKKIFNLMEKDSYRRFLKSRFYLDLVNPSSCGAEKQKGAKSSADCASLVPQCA
MrgX1 antagonist: antagonists of human MrgX1 receptor | MRGX1-HEK293 calcium flux, Fluo-4, BAM8-22 antagonism; active compounds read low | hit rate 1.3% among 310,000 | B-score at 10 µM | AID 588676;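 active = calcium-response B-score plate-corrected more than 3 library SD below zero, starting fluorescence within 5 deviations, no agonist response on first addition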;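 also: peak minus trough fluorescence over baseline after final BAM8-22 challenge near maximal dose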
Target sequence (Q96LB2 whole entry, looked up): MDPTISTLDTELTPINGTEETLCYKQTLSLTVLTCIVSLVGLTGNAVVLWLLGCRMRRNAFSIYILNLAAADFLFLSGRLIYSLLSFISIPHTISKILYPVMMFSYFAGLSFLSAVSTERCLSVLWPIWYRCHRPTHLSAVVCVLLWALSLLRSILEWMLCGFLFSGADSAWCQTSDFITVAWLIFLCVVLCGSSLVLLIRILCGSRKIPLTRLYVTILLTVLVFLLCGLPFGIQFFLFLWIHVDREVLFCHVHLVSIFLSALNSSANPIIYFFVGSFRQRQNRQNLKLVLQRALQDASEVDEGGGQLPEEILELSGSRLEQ
RGS4 pot: potentiators or activators of RGS4 | HEK293 M3R/inducible RGS4, carbachol calcium flux Fluo4; active compounds read low | B-score at 10 µM | AID 463111 | hit rate 0.92% among 310,000;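 active = B-score of the integrated calcium signal more than 4 SD below the library mean, with starting fluorescence not abnormally high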;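 also: negative B-score means reduced calcium response which marks RGS4 activation or potentiation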
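Detection: kinetic calcium fluorescence imaging with Fluo4-AM dye, 2 µM / Material: HEK293 cells with stable M3R and inducible RGS4 / Schedule: recording 10 s baseline at 1 Hz, 100 s post-agonist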
MrgX1 agonist: activates human MrgX1 receptor signaling | MrgX1-HEK293 cells, Fluo-4 calcium fluorescence, agonist mode; active compounds read high | Q96LB2 | B-score at 10 µM | hit rate 0.44% among 310,000;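 active = calcium response B-score plate-corrected fluorescence ratio at least 3 library SD, with starting fluorescence B-score inside 5 SD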
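Assay system: MrgX1-expressing HEK293 cells / Amount: fifteen thousand cells per well / Doses: test compound in the initial addition of three / Timing: cells plated overnight, dye loaded 0.5 h 37 °C, 0.5 h room temperature / Technique: kinetic calcium dye fluorescence, Fluo-4 NW / Control set: positive and negative controls per plate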
MrgX1 allo act: allosterically activates human MrgX1 receptor signaling; MrgX1-HEK293, Fluo-4 calcium flux, FDSS; active compounds read high; hit rate 0.63% among 310,000; Q96LB2; AID 588675; B-score at 10 µM;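 active = plate-corrected calcium response at least 3 library SD above typical, normal starting fluorescence, not activating the receptor alone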;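 also: compound read alongside a low EC10 to EC30 dose of BAM8-22 agonist; peak minus trough fluorescence over baseline measured at the second addition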
* hit, by the source's call; i = inactive; . = no result shown. A selection: hits, their analogues and other compounds. The true share with any hit is near 3.5%.

SMILES | RGS4 block | MrgX1 antagonist | RGS4 pot | MrgX1 agonist | MrgX1 allo act
COCCN=c1scc(-c2cccs2)n1/N=C/c1ccc(O)c(O)c1O | i | i | i | i | 15.5*
COc1ccc(CN2CCN(CC=C(C)C)C(CCO)C2)cc1Cn1cccn1 (centres undefined) | i | i | i | 28.2* | i
O=S(=O)(Nc1c(S(=O)(=O)c2ccccc2)c2nc3ccccc3nc2n1C1CCCCC1)c1ccccc1 | i | i | -10.2* | i | i
CC[n+]1c(/C=C/Nc2ccccc2)sc2ccccc21 | i | i | i | i | i
CCCC/C(C)=N/NC(=O)C(=O)NCCc1ccccc1 | i | i | i | i | i
Cc1ccc2cc(C3CC(c4ccco4)=NN3S(=O)(=O)c3ccccc3)c(Cl)nc2c1 (centres undefined) | i | i | i | 37.8* | i
CCCCc1cc(=O)oc2cc(C)cc(OCC(=O)NCc3ccncc3)c12 | i | i | i | i | 7.22*
CCOC(=O)N1CCN(Cc2cc(=O)oc3cc4c(cc23)CCC4)CC1 | i | i | i | 33* | i
O=C(NCC1CCCN1S(=O)(=O)c1cccs1)c1ccccc1 (centres undefined) | i | i | i | i | i
Cc1cc2ccccc2n1CCNC(=O)C1CCCC1 | i | i | i | i | i
CC(C)=CC(=O)OCC(=O)Nc1cccc([N+](=O)[O-])c1 | i | -8.62* | i | i | i
COc1ccc(NC2=C(Cl)C(=O)N(c3ccccc3)C2=O)c(OC)c1 | i | i | i | i | i
Cc1csc(NC(=O)CSCC(=O)Nc2ccccc2)n1 | i | i | i | i | i
Cc1ccc(-n2nc3c(c2NC(=O)c2ccco2)CS(=O)C3)cc1 (centres undefined) | i | i | i | i | i
Cc1cc[n+](C(C)C(=O)c2ccc(-c3ccccc3)cc2)cc1 (centres undefined) | i | i | -9.36* | i | i
O=C(NCc1cccc(Cl)c1)c1ccc2c(c1)OCO2 | i | i | i | i | i
Cc1ccc(CN(Cc2cc3cccc(C)c3[nH]c2=O)C(=S)NCCCN(C)C)cc1 | i | i | i | i | 9.71*
O=C(OCC(=O)N1CCN(C(=O)c2ccco2)CC1)c1cc(-c2ccc(Cl)c(Cl)c2Cl)nc2ccccc12 | i | i | i | i | i
CCN1C(=O)N(C)[C@@H](c2ccccc2)C(C(C)=O)=C1C | i | i | i | i | i
CCCCOc1ccccc1C(=O)NNC(=S)NC(=O)c1ccccc1[N+](=O)[O-] | i | -5.77* | i | i | i
Oc1ccccc1/C=N/n1cnn(Cc2ccccc2Cl)c1=S | i | -6.13* | i | i | i
c1ccc(CCCN2CCOCC2)cc1 | i | i | i | i | i
Cn1ccnc1CN1CCCCC1C(=O)Nc1ccc(Oc2cccnc2)cc1 (centres undefined) | i | i | i | i | i
CCOc1cc(/C=C2/NC(=O)N(CC(=O)Nc3cccc(C)c3)C2=O)ccc1OC | i | -7.06* | i | i | i
CCOC(=O)N1CCN(C(=O)c2cccc(-n3c(=S)[nH]c4cc(Cl)ccc4c3=O)c2)CC1 | i | i | i | i | i
SMILES | RGS4 block | MrgX1 antagonist | RGS4 pot | MrgX1 agonist | MrgX1 allo act
Cc1ccc(NC(=O)CCC(=O)O)cc1F | i | i | i | i | i
N#CC1=C(N)SC(N)=C(C#N)C1c1c(Cl)cccc1Cl | i | i | i | 42* | i
Cc1ccc(N2CCN(C(=O)N3CCOCC3)CC2)c(C)c1 | i | i | i | i | i
COc1cc(C=O)ccc1OCCSc1ccc(Cl)cc1 | i | -5.38* | i | i | i
CC(=O)Nc1ccc(SCC(=O)OCC(=O)NC(=O)NCc2ccco2)cc1 | i | i | i | i | i
c1ccc(-c2oc3ncnc(NCCCn4ccnc4)c3c2-c2ccccc2)cc1 | i | -5.44* | i | i | i
CN1CCN(C(CNC(=O)c2ccc(Br)o2)c2ccc(F)cc2)CC1 (centres undefined) | i | i | i | i | i
CCN(CC)C(=O)Cn1nc(-c2ccc(Cl)cc2)c2ccccc2c1=O | i | i | i | i | i
CC(=O)Oc1ccc(C23CC4CC(CC(C4)C2)C3)cc1C(=O)O | i | i | i | i | i
CC(=O)NCCN=C(C)c1sc2ccccc2c1O | i | i | i | i | i
CCOc1cc(C(=O)NCc2ccccc2)ccc1OCC(=O)N1CCOCC1 | i | i | i | i | i
CC(=O)O[C@H]1CC[C@]2(C)[C@H]3CC=C4[C@@H]5[C@@H](C)[C@H](C)CC[C@]5(C(=O)O)CC[C@@]4(C)[C@]3(C)CC[C@H]2C1(C)C | 13.7* | i | i | i | i
Cc1nnc(SCCOC(N)=O)n1C | i | . | i | . | .
O=C(CO/N=C1\CCCc2nonc21)Nc1ccccc1Cl | i | i | i | i | 13.6*
Cc1cc2c(s1)CCCCC(=O)N2 | i | i | i | i | i
CN(C)/N=C/C=C1\CCC/C(=C/c2cccs2)C1=O | i | i | i | i | 9.42*
Cc1ccc(Nc2nc(N)c([N+](=O)[O-])c(NCCO)n2)cc1 | i | i | i | i | 8.01*
O=[N+]([O-])c1ccccc1/C=N\N1CCN(c2ccccc2)CC1 | i | i | i | i | 6.92*
Cc1cccc(CS(=O)(=O)Cc2ccc(C(=O)NC3CCCCCC3)o2)c1 | i | i | i | i | i
Clc1cccc(Cl)c1/C=C/c1nc2ccccc2[nH]1 | i | i | i | i | 7.75*
CCC(CC)C1=NN2C(=N)/C(=C\c3cc(C)n(-c4cccc(C)c4)c3C)C(=O)N=C2S1 | i | i | -7.56* | i | i
COc1ccc(C2CC(=O)N(C)c3ccccc3S2)cc1 (centres undefined) | i | i | i | i | i
O=[N+]([O-])c1cncc([N+](=O)[O-])c1Nc1cccc(O)c1 | i | i | i | 38.1* | i
CC(C)C(C(=O)Nc1ccncc1)c1ccc(Cl)cc1 (centres undefined) | i | -4.58* | i | i | i
Cc1ccc(C(=O)N(c2ccccc2)C2CC(C)N(C(=O)c3ccco3)c3ccccc32)cc1 (centres undefined) | i | i | i | i | 16.8*

Screens from PubChem.
